In general, IC50 refers to the midpoint of a concentration-inhibition curve. A high value points to weaker potency. In general, EC50 refers to the concentration giving half of the maximal effect.

The text below walks through data of ChEMBL document CHEMBL1143592, “N-terminal sugar conjugation and C-terminal Thr-for-Thr(ol) exchange in radioiodinated Tyr3-octreotide: effect on cellular ligand trafficking in vitro and tumor accumulation in vivo” (J Med Chem, 2005).

Assay [1] has as its target Somatostatin receptor type 1 (Homo sapiens, UniProt P30872). Put plainly: In vitro inhibition of [125I][Leu8,D-Trp22,Tyr25] somatostatin 28 binding to human somatostatin receptor type 1 expressed in CHO-K1 cells; (n=3). In kind it is cell-based. As to conditions: cho-k1.
Assay [2] addresses Somatostatin receptor type 5 (Homo sapiens, UniProt P35346). Put plainly: In vitro inhibition of [125I][Leu8,D-Trp22,Tyr25] somatostatin 28 binding to human somatostatin receptor type 5 expressed in CHO-K1 cells; (n=3). In kind it is cell-based.
The target of assay [3] is T1, Somatostatin receptor type 2 (Homo sapiens, UniProt P30874). Put plainly: In vitro inhibition of [125I][Leu8,D-Trp22,Tyr25] somatostatin 28 binding to human somatostatin receptor type 2 expressed in CCL39 cells; (n=3). In kind it is cell-based.
T1 sequence (P30874 whole entry): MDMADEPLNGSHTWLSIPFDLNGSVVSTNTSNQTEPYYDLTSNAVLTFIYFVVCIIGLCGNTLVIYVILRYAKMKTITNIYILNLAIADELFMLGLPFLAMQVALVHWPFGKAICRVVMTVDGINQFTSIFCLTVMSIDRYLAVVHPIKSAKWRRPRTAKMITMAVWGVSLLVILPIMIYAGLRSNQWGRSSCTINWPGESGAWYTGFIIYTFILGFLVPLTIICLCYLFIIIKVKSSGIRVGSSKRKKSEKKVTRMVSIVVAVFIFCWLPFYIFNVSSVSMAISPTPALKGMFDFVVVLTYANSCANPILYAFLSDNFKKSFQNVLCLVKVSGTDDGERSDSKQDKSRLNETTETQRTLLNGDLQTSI
The target of assay [4] is Somatostatin receptor type 3 (Homo sapiens, UniProt P32745). Put plainly: In vitro inhibition of [125I][Leu8,D-Trp22,Tyr25] somatostatin 28 binding to human somatostatin receptor type 3 expressed in CCL39 cells; (n=3). In kind it is cell-based. Conditions: ccl39.
Chain of Somatostatin receptor type 3 (P32745 whole entry): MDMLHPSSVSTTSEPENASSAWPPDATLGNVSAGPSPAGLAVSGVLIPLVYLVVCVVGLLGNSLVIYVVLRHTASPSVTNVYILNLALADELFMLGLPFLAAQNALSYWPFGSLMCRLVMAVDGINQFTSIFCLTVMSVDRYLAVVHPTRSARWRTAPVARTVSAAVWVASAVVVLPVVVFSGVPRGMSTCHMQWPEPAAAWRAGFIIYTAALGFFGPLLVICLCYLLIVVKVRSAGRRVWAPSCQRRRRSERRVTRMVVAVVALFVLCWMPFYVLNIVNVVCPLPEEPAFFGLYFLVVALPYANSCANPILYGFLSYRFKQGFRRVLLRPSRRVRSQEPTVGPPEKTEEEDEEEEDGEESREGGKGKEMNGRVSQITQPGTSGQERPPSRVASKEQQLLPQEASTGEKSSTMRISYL
The target of assay [5] is Somatostatin receptor type 4 (Homo sapiens, UniProt P31391). Put plainly: In vitro inhibition of [125I][Leu8,D-Trp22,Tyr25] somatostatin 28 binding to human somatostatin receptor type 4 expressed in CCL39 cells; (n=3). In kind it is cell-based. The gist of the method:
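Membrane pellets from CCL39 cells stably expressing hsst4 were sectioned onto slides for receptor autoradiography. Full displacement of the universal somatostatin radioligand used unlabeled peptide at 0.1–1000 nM, with somatostatin 28 run in parallel at the same concentrations. Values are mean ± SD.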

Assay [6] concerns the target T1, Somatostatin receptor type 2. Put plainly: Relative effective concentration against human somatostatin receptor type 2 expressed in CHO cells; (n=3). In kind it is cell-based. The method, boiled down:
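Dual-tracer internalization in CHO cells stably expressing N-terminally tagged hsst2 (90000–120000 cells/well, plated the day before). Acid wash at pH 5 removed surface-bound activity; nonspecific uptake was taken with 5 µM TOC; triplicates. EC50 is expressed relative to [125I]TOC.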

In assay [7] the target is Somatostatin receptor type 2 (Rattus norvegicus) (UniProt P30680). Put plainly: In vivo tumor accumulation was determined in nude mice bearing rat pancreatic AR42J tumor cell expressed with somatostatin receptor type 2;60 min p.i.; (n=3-5). In kind it is functional, organism-based. Conditions: AR-42J, tested as the 123I-labelled form. The gist of the method:
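Female Swiss nu/nu mice, 6–8 weeks, were inoculated s.c. in the flank with (2.5–5) × 10⁶ AR42J cells in serum-free RPMI 1640 and used after 10 days (tumors 150–500 mg). About 370 kBq of radioiodinated peptide in 100 µL PBS pH 7.4 was given i.v. into the tail vein. Tumor was excised 60 min p.i. and gamma-counted; results are % ID/g.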

Chain of Somatostatin receptor type 4 (P31391 whole entry): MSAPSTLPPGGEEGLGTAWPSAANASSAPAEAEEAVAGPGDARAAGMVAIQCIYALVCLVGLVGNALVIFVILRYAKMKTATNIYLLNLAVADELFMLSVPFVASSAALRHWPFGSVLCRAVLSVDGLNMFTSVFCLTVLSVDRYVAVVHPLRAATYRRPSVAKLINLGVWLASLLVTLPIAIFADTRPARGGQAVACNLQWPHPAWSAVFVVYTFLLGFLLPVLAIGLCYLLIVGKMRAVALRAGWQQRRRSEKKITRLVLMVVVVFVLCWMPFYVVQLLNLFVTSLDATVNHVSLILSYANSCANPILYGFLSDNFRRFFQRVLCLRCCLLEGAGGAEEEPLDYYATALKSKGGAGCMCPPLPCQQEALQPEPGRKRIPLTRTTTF
Chain of Somatostatin receptor type 5 (P35346 whole entry): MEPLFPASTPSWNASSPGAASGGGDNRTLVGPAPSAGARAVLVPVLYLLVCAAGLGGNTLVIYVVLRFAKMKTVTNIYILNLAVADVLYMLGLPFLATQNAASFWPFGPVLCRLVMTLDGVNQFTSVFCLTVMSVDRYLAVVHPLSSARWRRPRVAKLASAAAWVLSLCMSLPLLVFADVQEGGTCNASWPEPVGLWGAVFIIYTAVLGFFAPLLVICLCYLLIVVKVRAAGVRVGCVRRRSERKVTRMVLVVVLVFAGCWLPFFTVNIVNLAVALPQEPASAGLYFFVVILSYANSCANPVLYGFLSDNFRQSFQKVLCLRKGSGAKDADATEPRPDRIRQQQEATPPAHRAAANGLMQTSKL
Chain of Somatostatin receptor type 1 (P30872 whole entry): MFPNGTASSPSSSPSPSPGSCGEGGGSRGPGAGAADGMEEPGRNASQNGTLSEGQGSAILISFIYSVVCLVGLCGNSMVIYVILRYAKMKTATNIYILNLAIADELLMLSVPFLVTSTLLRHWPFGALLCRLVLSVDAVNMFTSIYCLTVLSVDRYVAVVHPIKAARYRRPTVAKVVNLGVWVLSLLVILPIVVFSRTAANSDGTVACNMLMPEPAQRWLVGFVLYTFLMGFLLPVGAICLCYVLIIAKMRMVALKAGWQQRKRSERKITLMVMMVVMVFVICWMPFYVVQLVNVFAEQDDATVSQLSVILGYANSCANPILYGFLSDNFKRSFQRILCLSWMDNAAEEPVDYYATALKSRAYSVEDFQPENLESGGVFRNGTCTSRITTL
Chain of Somatostatin receptor type 2 (Rattus norvegicus) (P30680 whole entry): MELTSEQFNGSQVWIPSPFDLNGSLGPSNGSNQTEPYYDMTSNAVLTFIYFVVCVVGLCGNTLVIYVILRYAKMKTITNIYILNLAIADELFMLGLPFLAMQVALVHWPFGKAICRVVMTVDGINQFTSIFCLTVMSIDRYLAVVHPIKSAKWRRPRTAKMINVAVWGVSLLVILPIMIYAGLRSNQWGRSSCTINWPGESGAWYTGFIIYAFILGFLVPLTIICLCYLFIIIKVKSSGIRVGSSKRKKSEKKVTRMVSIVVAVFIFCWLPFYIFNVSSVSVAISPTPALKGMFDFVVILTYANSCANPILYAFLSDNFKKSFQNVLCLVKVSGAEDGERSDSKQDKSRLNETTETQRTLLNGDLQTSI

With `C[C@@H](O)[C@H](CO)NC(=O)[C@@H]1CSSC[C@H](NC(=O)[C@@H](Cc2ccccc2)NC[C@]2(O)OC[C@H](O)[C@@H](O[C@@H]3O[C@@H](CO)[C@@H](O)[C@H](O)[C@@H]3O)[C@@H]2O)C(=O)N[C@@H](Cc2ccc(O)c(I)c2)C(=O)N[C@H](Cc2c[nH]c3ccccc23)C(=O)N[C@@H](CCCCN)C(=O)N[C@@H]([C@@H](C)O)C(=O)N1`, the IC50 in assay [1] is over 10 µM; in assay [2], 0.075 µM; in assay [3], 0.0012 µM; in assay [4] it was 0.243 µM; in assay [5] it was over 1 µM.

In the case of `C[C@@H](O)[C@@H]1NC(=O)[C@H](CCCCN)NC(=O)[C@@H](Cc2c[nH]c3ccccc23)NC(=O)[C@H](Cc2ccc(O)c(I)c2)NC(=O)[C@@H](NC(=O)[C@@H](Cc2ccccc2)NC[C@]2(O)OC[C@H](O)[C@@H](O)[C@@H]2O)CSSC[C@@H](C(=O)N[C@H](CO)[C@@H](C)O)NC1=O`, the IC50 in assay [1] was over 1 µM; in assay [2], 0.064 µM; in assay [3], 0.0022 µM; in assay [4], 0.357 µM; in assay [5] it was 0.837 µM.

With `C[C@@H](O)[C@H](NC(=O)[C@@H]1CSSC[C@H](NC(=O)[C@H](N)Cc2ccccc2)C(=O)N[C@@H](Cc2ccc(O)c([123I])c2)C(=O)N[C@H](Cc2c[nH]c3ccccc23)C(=O)N[C@@H](CCCCN)C(=O)N[C@@H]([C@@H](C)O)C(=O)N1)C(=O)O`, the response in assay [6] was half-maximal at 0.0017 µM (EC50).

Regarding `C[C@@H](O)[C@H](NC(=O)[C@@H]1CSSC[C@H](NC(=O)[C@@H](Cc2ccccc2)NC[C@@]2(O)OC[C@@H](O)[C@@H](O)[C@@H]2O)C(=O)N[C@@H](Cc2ccc(O)c(I)c2)C(=O)N[C@H](Cc2c[nH]c3ccccc23)C(=O)N[C@@H](CCCCN)C(=O)N[C@@H]([C@@H](C)O)C(=O)N1)C(=O)O`, the half-maximal inhibitory concentration (IC50) was over 1 µM in assay [1]; 0.521 µM in assay [2]; 0.002 µM in assay [3]; over 1 µM in assay [4]; 1.03 µM in assay [5].

`C[C@@H](O)[C@H](CO)NC(=O)[C@@H]1CSSC[C@H](NC(=O)[C@H](Cc2ccccc2)NC[C@]2(O)OC[C@H](O)[C@@H](O[C@@H]3O[C@@H](CO)[C@@H](O)[C@H](O)[C@@H]3O)[C@@H]2O)C(=O)N[C@@H](Cc2ccc(O)c(I)c2)C(=O)N[C@H](Cc2c[nH]c3ccccc23)C(=O)N[C@@H](CCCCN)C(=O)N[C@@H]([C@@H](C)O)C(=O)N1`: the ID/g in assay [7] is 5.2%.

For `C[C@@H](O)[C@H](NC(=O)[C@@H]1CSSC[C@H](NC(=O)[C@@H](Cc2ccccc2)NC[C@]2(O)OC[C@H](O)[C@@H](O[C@@H]3O[C@@H](CO)[C@@H](O[C@@H]4O[C@@H](CO)[C@@H](O)[C@H](O)[C@@H]4O)[C@H](O)[C@@H]3O)[C@@H]2O)C(=O)N[C@@H](Cc2ccc(O)c([123I])c2)C(=O)N[C@H](Cc2c[nH]c3ccccc23)C(=O)N[C@@H](CCCCN)C(=O)N[C@@H]([C@@H](C)O)C(=O)N1)C(=O)O`, the 50% effective concentration (EC50) in assay [6] (cho) amounted to 0.00181 µM.

In the case of `C[C@@H](O)[C@H](CO)NC(=O)[C@@H]1CSSC[C@H](NC(=O)[C@@H](Cc2ccccc2)NC[C@]2(O)OC[C@H](O)[C@@H](O[C@@H]3O[C@@H](CO)[C@@H](O)[C@H](O)[C@@H]3O)[C@@H]2O)C(=O)N[C@@H](Cc2ccc(O)c([123I])c2)C(=O)N[C@H](Cc2c[nH]c3ccccc23)C(=O)N[C@@H](CCCCN)C(=O)N[C@@H]([C@@H](C)O)C(=O)N1`, in assay [6] (cho), the EC50 came out at 0.00112 µM.

For `C[C@@H](O)[C@H](NC(=O)[C@@H]1CSSC[C@H](NC(=O)[C@@H](Cc2ccccc2)NC[C@]2(O)OC[C@H](O)[C@@H](O[C@@H]3O[C@@H](CO)[C@@H](O)[C@H](O)[C@@H]3O)[C@@H]2O)C(=O)N[C@@H](Cc2ccc(O)c([123I])c2)C(=O)N[C@H](Cc2c[nH]c3ccccc23)C(=O)N[C@@H](CCCCN)C(=O)N[C@@H]([C@@H](C)O)C(=O)N1)C(=O)O`, the EC50 in assay [6] (cho) stood at 0.00213 µM.

As to `C[C@@H](O)[C@H](NC(=O)[C@@H]1CSSC[C@H](NC(=O)[C@@H](Cc2ccccc2)NC[C@]2(O)OC[C@H](O)[C@@H](O[C@@H]3O[C@@H](CO)[C@@H](O[C@@H]4O[C@@H](CO)[C@@H](O)[C@H](O)[C@@H]4O)[C@H](O)[C@@H]3O)[C@@H]2O)C(=O)N[C@@H](Cc2ccc(O)c(I)c2)C(=O)N[C@H](Cc2c[nH]c3ccccc23)C(=O)N[C@@H](CCCCN)C(=O)N[C@@H]([C@@H](C)O)C(=O)N1)C(=O)O`, the IC50 is over 10 µM in assay [1]; 0.327 µM in assay [2]; 0.00095 µM in assay [3]; 0.823 µM in assay [4]; 0.823 µM in assay [5].

On to `C[C@@H](O)[C@H](NC(=O)[C@@H]1CSSC[C@H](NC(=O)[C@H](Cc2ccccc2)NC[C@]2(O)OC[C@H](O)[C@@H](O[C@@H]3O[C@@H](CO)[C@@H](O)[C@H](O)[C@@H]3O)[C@@H]2O)C(=O)N[C@@H](Cc2ccc(O)c(I)c2)C(=O)N[C@H](Cc2c[nH]c3ccccc23)C(=O)N[C@@H](CCCCN)C(=O)N[C@@H]([C@@H](C)O)C(=O)N1)C(=O)O`, for which the ID/g in assay [7] worked out at 11.2%.

With `C[C@@H](O)[C@H](NC(=O)[C@@H]1CSSC[C@H](NC(=O)[C@@H](Cc2ccccc2)NC[C@]2(O)OC[C@H](O)[C@@H](O[C@@H]3O[C@@H](CO)[C@@H](O)[C@H](O)[C@@H]3O)[C@@H]2O)C(=O)N[C@@H](Cc2ccc(O)c(I)c2)C(=O)N[C@H](Cc2c[nH]c3ccccc23)C(=O)N[C@@H](CCCCN)C(=O)N[C@@H]([C@@H](C)O)C(=O)N1)C(=O)O`, the IC50 was over 10 µM in assay [1]; 0.21 µM in assay [2]; 0.00078 µM in assay [3]; 0.757 µM in assay [4]; 0.797 µM in assay [5].

In assay [6] (cho), `C[C@@H](O)[C@H](CO)NC(=O)[C@@H]1CSSC[C@H](NC(=O)[C@@H](Cc2ccccc2)NC[C@]2(O)OC[C@H](O)[C@@H](O[C@@H]3O[C@@H](CO)[C@@H](O[C@@H]4O[C@@H](CO)[C@@H](O)[C@H](O)[C@@H]4O)[C@H](O)[C@@H]3O)[C@@H]2O)C(=O)N[C@@H](Cc2ccc(O)c([123I])c2)C(=O)N[C@H](Cc2c[nH]c3ccccc23)C(=O)N[C@@H](CCCCN)C(=O)N[C@@H]([C@@H](C)O)C(=O)N1` gave a half-maximal effective concentration (EC50) of 0.00101 µM.

For the compound `C[C@@H](O)[C@H](CO)NC(=O)[C@@H]1CSSC[C@H](NC(=O)[C@H](N)Cc2ccccc2)C(=O)N[C@@H](Cc2ccc(O)c([125I])c2)C(=O)N[C@H](Cc2c[nH]c3ccccc23)C(=O)N[C@@H](CCCCN)C(=O)N[C@@H]([C@@H](C)O)C(=O)N1`, in assay [6] (cho), the midpoint of the response, the EC50, lay at 0.001 µM.

As for `C[C@@H](O)[C@H](CO)NC(=O)[C@@H]1CSSC[C@H](NC(=O)[C@@H](Cc2ccccc2)NC[C@]2(O)OC[C@H](O)[C@@H](O[C@@H]3O[C@@H](CO)[C@@H](O[C@@H]4O[C@@H](CO)[C@@H](O)[C@H](O)[C@@H]4O)[C@H](O)[C@@H]3O)[C@@H]2O)C(=O)N[C@@H](Cc2ccc(O)c(I)c2)C(=O)N[C@H](Cc2c[nH]c3ccccc23)C(=O)N[C@@H](CCCCN)C(=O)N[C@@H]([C@@H](C)O)C(=O)N1`, the IC50 in assay [1] is over 10 µM; in assay [2] it was 0.11 µM; in assay [3], 0.0011 µM; in assay [4], 0.21 µM; in assay [5], over 1 µM.

As to GALLIUM OXODOTREOTIDE, the IC50 in assay [1] was over 10 µM; in assay [2] it was 0.377 µM; in assay [3] it was 0.0002 µM; in assay [4] it was over 1 µM; in assay [5] it was 0.3 µM.

Consider `C[C@@H](O)[C@H](CO)NC(=O)[C@@H]1CSSC[C@H](NC(=O)[C@@H](Cc2ccccc2)NC[C@]2(O)OC[C@H](O)[C@@H](O)[C@@H]2O)C(=O)N[C@@H](Cc2ccc(O)c([123I])c2)C(=O)N[C@H](Cc2c[nH]c3ccccc23)C(=O)N[C@@H](CCCCN)C(=O)N[C@@H]([C@@H](C)O)C(=O)N1`, for which a half-maximal response in assay [6] (cho) (EC50) required 0.00143 µM.
